# Screening data: PubChem BioAssay, Broad Institute
# F508del corr: correctors of CFTR F508del function in bronchial epithelial cells | 350,000 tested, 0.36% active | activity (quench increase), % at 7.58 µM | CFBE cells, YFP halide quenching; stimulated with forskolin plus potentiator P3; % fluorescence drop versus neutral controls | AID 720511;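 active means mean added fluorescence quench of at least 8% versus neutral control, with both replicates also reaching 8%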;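 further: cells transiently co-express mutant CFTR-F508del with the halide-sensitive YFP; corrector assay measuring rescue of mutant channel to the surface after 24 h compound exposure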
# SIRT5 inh: sirtuin-5 (human) deacylase inhibition; Q9NXA8; inhibition, % at 15 µM; 330,000 tested, 1.1% active; Purified SirT5, succinyl-peptide AMC, trypsin-coupled fluorescence; in the data active means inhibition above about 15%
# rRNA inh HTS: inhibitors of bacterial rRNA selective over humanized ribosomes; E. coli WT GFP vs humanized-ribosome RFP mutants, fluorescence, 24 h; active compounds read low; DMSO median 0, no signal -100; GFP signal change (wild-type ribosome), % (test concentration not listed); 350,000 tested, 1.6% active; AID 720706;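 active means significant combined selectivity score with lowered wild-type GFP, culture density cut under 30%, mutant RFP and density less affected; inactive means any of these conditions unmet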
# ERAP1 HTS inh: blocks human ERAP1 aminopeptidase activity. Q9NZ08. recombinant ERAP1, Leu-AMC fluorescence, 60 min. inhibition, % at 10.7 µM. 340,000 tested, 0.15% active. AID 652197;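 active means mean replicate inhibition of at least 30%, or all replicates individually reaching that 30% level; inactive means mean below 30% and not every replicate reaching it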
# Target sequence (Q9NZ08 whole entry, looked up): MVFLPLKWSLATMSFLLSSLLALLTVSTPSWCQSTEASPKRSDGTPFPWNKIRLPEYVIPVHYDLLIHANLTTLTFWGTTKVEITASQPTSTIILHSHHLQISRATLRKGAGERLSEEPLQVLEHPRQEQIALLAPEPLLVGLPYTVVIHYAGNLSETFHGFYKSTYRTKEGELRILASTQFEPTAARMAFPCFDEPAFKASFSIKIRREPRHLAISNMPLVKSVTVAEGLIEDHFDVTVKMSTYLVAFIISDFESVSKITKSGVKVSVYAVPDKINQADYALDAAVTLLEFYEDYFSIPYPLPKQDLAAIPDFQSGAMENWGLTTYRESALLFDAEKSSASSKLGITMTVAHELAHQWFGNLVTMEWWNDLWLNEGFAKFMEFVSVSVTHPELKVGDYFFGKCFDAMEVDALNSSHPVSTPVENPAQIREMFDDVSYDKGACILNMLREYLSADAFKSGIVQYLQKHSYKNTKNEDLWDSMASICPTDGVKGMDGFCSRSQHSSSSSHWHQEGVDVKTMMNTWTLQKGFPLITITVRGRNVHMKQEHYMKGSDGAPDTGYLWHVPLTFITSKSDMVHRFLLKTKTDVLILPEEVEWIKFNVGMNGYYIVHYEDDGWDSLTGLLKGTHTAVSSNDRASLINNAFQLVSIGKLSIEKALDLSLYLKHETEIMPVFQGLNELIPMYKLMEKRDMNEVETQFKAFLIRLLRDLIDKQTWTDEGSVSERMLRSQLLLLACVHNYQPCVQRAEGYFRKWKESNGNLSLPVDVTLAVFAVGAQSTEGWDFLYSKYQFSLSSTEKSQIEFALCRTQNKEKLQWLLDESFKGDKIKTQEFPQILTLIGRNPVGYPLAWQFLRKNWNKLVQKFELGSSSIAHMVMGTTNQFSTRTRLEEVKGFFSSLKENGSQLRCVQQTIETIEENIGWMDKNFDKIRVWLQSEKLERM
# S100A4 MyoIIA: blocks human S100A4 binding to myosin IIA peptide. P26447. S100A4/TAMRA-MyoIIA peptide fluorescence polarization. inhibition, % at 10.7 µM. 360,000 tested, 0.14% active;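 active means mean inhibition of at least 70% across replicates, with every replicate also reaching that level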
#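 Test system: S100A4 monomer protein. Medium: HEPES buffer with Ca2+, pH 7.2. Reagent: fluorescent myosin IIA peptide, 5 nM. Compound dosing: single-point compound testing. Timing: 5 min between mix addition and reading. Benchmarks: DMSO neutral and TFP positive wells.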
# Numbers stand for hits; – = inactive; · = no result shown; ! = not confirmed by another sample. Compounds with a hit are over-represented: about 3.1% of the library has one in this group of screens.
SMILES,F508del corr,SIRT5 inh,rRNA inh HTS,ERAP1 HTS inh,S100A4 MyoIIA
CCCNC(=O)N1C[C@H](C)[C@@H](OC)CN(C)C(=O)c2cc(NS(C)(=O)=O)ccc2OC[C@@H]1C,–,–,–,–,–
CC(C)CC#Cc1ccc2c(c1)O[C@@H](CN(C)C(=O)c1ccccn1)[C@@H](C)CN([C@@H](C)CO)S2(=O)=O,–,–,–,–,–
CS(=O)(=O)c1cccc(C(=O)Nc2cccc(-c3nc4ccccc4[nH]3)c2)c1,–,–,-19,–,–
Cc1ccc(N=C2NC(=O)/C(=C/c3cn(C)c4ccccc34)S2)cc1C,–,26,–,–,–
FC(F)(F)Oc1ccc(NC(=S)Nc2ccccc2N2CCOCC2)cc1,–,–,-50.6,–,–
Cc1noc(C)c1NC(=O)N(C)C[C@@H]1OCCCC[C@@H](C)Oc2ccc(NC(=O)Nc3ccc(F)cc3)cc2C(=O)N([C@H](C)CO)C[C@H]1C,–,–,–,–,–
COCC(=O)Nc1ccc2c(c1)C(=O)N(C)C[C@H](OC)[C@H](C)CN(CC1CCCCC1)[C@@H](C)CO2,–,–,–,–,–
S=C(Nc1ccc(Nc2ccccc2)cc1)Nc1ccccn1,–,–,-32,–,–
Cc1ccc(Oc2ccc(S(=O)(=O)N3CCOCC3)cc2C(N)=O)cc1C,–,–,-23,–,–
Cc1noc(C)c1NC(=O)N[C@H]1CC[C@@H](CC(=O)NCCCN(C)C)O[C@H]1CO,–,16.0,–,–,–
COC(=O)c1ccccc1N=Nc1c(C)noc1C,–,–,-28,–,–
CCCN(C)C[C@@H]1OCCCC[C@@H](C)Oc2ccc(NS(=O)(=O)c3c(C)noc3C)cc2C(=O)N([C@@H](C)CO)C[C@@H]1C,–,–,–,–,–
C/C=C/c1cnc2c(c1)C(=O)N([C@H](C)CO)C[C@@H](C)[C@@H](CN(C)S(=O)(=O)c1ccccc1F)O2,–,–,–,–,–
C[C@@H]1CN([C@H](C)CO)C(=O)c2cccc(NS(=O)(=O)c3ccc(F)cc3)c2O[C@H]1CN(C)CC1CCCCC1,–,–,–,–,–
Cc1ccc(NC(=O)c2nc(S(=O)(=O)Cc3ccccc3C)ncc2Cl)cc1C,–,16,–,–,–
CC1(C(=O)NCCc2c[nH]c3ccccc23)CCN1CC1CCCCC1 (stereo not given),–,–,-23,–,–
CN1C(=O)c2cc(NC(=O)C3CCOCC3)ccc2OC[C@H]2O[C@@H](CC(=O)NC3CCCC3)CC[C@@H]21,–,–,–,–,–
C[C@@H]1CCCCO[C@@H](CN(C)Cc2ccc3c(c2)OCO3)[C@@H](C)CN([C@@H](C)CO)C(=O)c2cc(NC(=O)Nc3ccc(F)cc3)ccc2O1,–,–,–,–,–
Cc1ncc(CN2CCCC(C(=O)Nc3ccc(-c4cccc(F)c4)cc3)C2)s1 (stereo not given),–,–,-31,–,–
CCCCCCCC(=O)O,–,–,–,–,–
O=C(NCc1ccccc1F)C1CCC(=O)N(Cc2ccc(Cl)cc2)C1 (stereo not given),–,–,–,–,–
COc1ccc(S(=O)(=O)Nc2ccc3c(c2)C(=O)N([C@@H](C)CO)C[C@@H](C)[C@@H](CN(C)Cc2ccc(C(F)(F)F)cc2)O3)cc1,–,·,–,–,–
Cc1noc(C)c1S(=O)(=O)Nc1ccc2c(c1)CC(=O)N([C@H](C)CO)C[C@@H](C)[C@H](CN(C)Cc1ccc(C(=O)O)cc1)O2,–,–,–,–,–
COc1ccc(C=NNc2ccc(S(=O)(=O)Nc3ccccc3C(=O)O)cc2[N+](=O)[O-])c(OC)c1,·,44.5,–,–,–
CCS(=O)(=O)c1nc(S(=O)(=O)c2ccc(C)cc2)c(NCCCN2CCCC2=O)s1,–,–,–,–,84
SMILES,F508del corr,SIRT5 inh,rRNA inh HTS,ERAP1 HTS inh,S100A4 MyoIIA
C#CCN(C)CCCOc1ccc(Cl)cc1Cl,8.9,–,·,–,–
COC(=O)c1cc(S(=O)(=O)NCC2CCN(C(=O)C(=O)c3cc4ccccc4o3)CC2)cs1,–,·,-19,–,–
Cc1cccc(NC(=S)Nc2cccc3ccccc23)c1,–,–,–,–,–
CC(C)NC[C@@H]1[C@@H](c2ccc(C3=CCCCC3)cc2)[C@H](CO)N1C(=O)NC(C)C,–,–,–,–,–
CC1=C(C(=O)OCC(Br)(Br)Br)C(c2cccc([N+](=O)[O-])c2)NC(=O)N1CCCC(=O)O (stereo not given),–,23,-20,–,–
COc1ccc2c3c([nH]c2c1)[C@H](CO)N(Cc1cc(F)ccc1F)CC31CN(C(C)=O)C1,–,–,–,–,–
